Laboratory results: ChEMBL document CHEMBL5500387, “Design, synthesis of combretastatin A-4 piperazine derivatives as potential antitumor agents by inhibiting tubulin polymerization and inducing autophagy in HCT116 cells” (Eur J Med Chem, 2024)

Legend:
Tubulin (Homo sapiens) = Tubulin (Homo sapiens) (UniProt P68371+Q9H4B7+P0DPH7+P68366+Q13509+Q71U36+P04350+Q3ZCM7+P07437+P68363+Q9BQE3+Q6PEY2+Q13885+Q9BVA1+Q9BUF5); experiment: Inhibition of tubulin polymerization in human HCT-116 cells measured after 48 hrs by immunofluorescent staining based analysis; type: cell-based; settings: dose 0.1-0.3 µM
How it was run: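 HCT116 cells (1×10^5/well suspension) settled on glass slides overnight at 37 °C, 5% CO2. Treated 48 h with 0.1, 0.2 or 0.3 μM, or 0.1% DMSO. Fixed in 4% paraformaldehyde, permeabilised with 0.5% Triton X-100, blocked. Anti-α-tubulin (1:4000) at 4 °C overnight, then Alexa488 anti-mouse IgG 1 h. DAPI mount, confocal imaging.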

HCT-116 [1] = experiment: Induction of cell cycle arrest in human HCT-116 cells assessed as accumulation of cells at S phase at 0.2 uM measured after 24 hrs by PI/RNase staining based flow cytometry analysis (reference value: 38.29%); type: functional
HCT-116 [2] = experiment: Induction of autophagy in human HCT-116 cells assessed as increase in LC3-II protein expression measured after 24 hrs by Western blot analysis; type: functional, cell-based; settings: dose 0.1-0.3 µM
How it was run: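 HCT116 cells exposed for 24 h to 0.1, 0.2 or 0.3 μM. Lysed on ice and protein measured by BCA. […] Milk-blocked, probed with anti-LC3A/B or anti-phospho-SQSTM1/p62 (1:1000) plus β-actin, then HRP anti-rabbit and chemiluminescence. Bands normalised to control set to 1. Three independent experiments.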

A549 [3] = experiment: Induction of cell cycle arrest in human A549 cells assessed as accumulation of cells at S phase at 0.1 uM measured after 24 hrs by PI/RNase staining based analysis (reference value: 24.95%); type: functional
A549 [4] = experiment: Induction of cell cycle arrest in human A549 cells assessed as accumulation of cells at G0/G1 phase at 0.3 uM measured after 24 hrs by PI/RNase staining based analysis (reference value: 41.91%); type: functional
A549 [5] = experiment: Induction of cell cycle arrest in human A549 cells assessed as accumulation of cells at G2/M phase at 0.3 uM measured after 24 hrs by PI/RNase staining based analysis (reference value: 10.22%); type: functional
A549 [6] = experiment: Induction of apoptosis in human A549 cells assessed as dead cells at 0.3 uM measured after 24 hrs by Annexin V-APC/PI staining based flow cytometry analysis (reference value: 0.50%); type: functional

`COc1ccc(/C=C(/C(=O)N2CCN(c3ccc(C)cc3)CC2)c2cc(OC)c(OC)c(OC)c2)cc1O` was tested, and the inhibition (Tubulin (Homo sapiens)) was “Dose-Dependent Effect”, the Activity (HCT-116 [1]) was 21.17% and the Activity (HCT-116 [2]) was “Dose-Dependent Effect”. The Activity (A549 [3]) was 24.95%, the Activity (A549 [4]) was 87.18% and the Activity (A549 [5]) was 5.65%. It also gave an Activity (A549 [6]) of 1.25%.
